Results reported in ChEMBL document CHEMBL5715950, “Characterization of molecular and cellular functions of the cyclin-dependent kinase CDK9 using a novel specific inhibitor” (Br J Pharmacol, 2014).
The source made the active and inactive calls. No cut-off for these calls is given here.

Columns and labels:
[1] = molecular target: Cyclin-dependent kinase 4/cyclin D1 (Homo sapiens, UniProt P11802); assay: Inhibition of CDK4/Cyclin D1 (unknown origin) using ULight MBP peptide as substrate in presence of ATP incubated for 1 hr by FRET based LANCE Ultra KinaSelect screen assay; assay type: protein-complex assay
Cyclin-dependent kinase 4/cyclin D1, sequence (P11802 whole entry): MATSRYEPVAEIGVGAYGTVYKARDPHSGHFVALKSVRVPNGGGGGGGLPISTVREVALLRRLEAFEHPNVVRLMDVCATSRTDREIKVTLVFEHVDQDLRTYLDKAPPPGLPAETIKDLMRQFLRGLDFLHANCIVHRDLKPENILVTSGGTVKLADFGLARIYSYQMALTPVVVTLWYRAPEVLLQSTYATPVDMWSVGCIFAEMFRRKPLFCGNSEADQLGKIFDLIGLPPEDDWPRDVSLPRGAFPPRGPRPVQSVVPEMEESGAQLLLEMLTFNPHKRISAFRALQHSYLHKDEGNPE
Cyclin-dependent kinase 4/cyclin D1, sequence (P24385 whole entry, further chain): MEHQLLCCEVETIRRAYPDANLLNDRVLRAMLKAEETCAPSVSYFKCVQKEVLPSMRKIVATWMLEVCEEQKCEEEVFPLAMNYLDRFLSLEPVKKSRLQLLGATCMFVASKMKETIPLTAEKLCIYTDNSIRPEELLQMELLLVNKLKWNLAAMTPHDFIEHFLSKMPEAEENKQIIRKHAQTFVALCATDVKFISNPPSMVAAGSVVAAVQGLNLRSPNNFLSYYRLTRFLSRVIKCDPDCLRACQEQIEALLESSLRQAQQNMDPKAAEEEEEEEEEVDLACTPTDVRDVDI

[2] = Selectivity ratio of IC50 for inhibition of CDK9/Cyclin T1 (unknown origin) to IC50 for inhibition of CDK2/Cyclin A (unknown origin)
[3] = Selectivity ratio of IC50 for inhibition of CDK9/Cyclin T1 (unknown origin) to IC50 for inhibition of CDK4/Cyclin D1 (unknown origin)
[4] = Selectivity ratio of IC50 for inhibition of CDK9/Cyclin T1 (unknown origin) to IC50 for inhibition of CDK6/Cyclin D3 (unknown origin)
CDK7/Cyclin H/MNAT1 = CDK7/Cyclin H/MNAT1 (Homo sapiens, UniProt P50613); assay: Displacement of kinase tracer 236 from CDK7/Cyclin H/MAT1 (unknown origin) assessed as dissociation constant incubated for 1 hr by LanthScreen Eu kinase binding assay; assay type: protein-complex assay
CDK7/Cyclin H/MNAT1, sequence (P51946 whole entry): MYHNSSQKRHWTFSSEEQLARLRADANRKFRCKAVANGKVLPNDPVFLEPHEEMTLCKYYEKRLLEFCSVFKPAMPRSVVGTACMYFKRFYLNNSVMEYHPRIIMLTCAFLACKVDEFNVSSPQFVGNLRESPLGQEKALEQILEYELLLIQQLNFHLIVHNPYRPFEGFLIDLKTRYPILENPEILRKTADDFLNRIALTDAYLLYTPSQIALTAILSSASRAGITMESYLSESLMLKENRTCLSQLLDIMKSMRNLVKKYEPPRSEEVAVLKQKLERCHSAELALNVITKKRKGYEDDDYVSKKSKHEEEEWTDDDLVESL
CDK7/Cyclin H/MNAT1, sequence (P50613 whole entry): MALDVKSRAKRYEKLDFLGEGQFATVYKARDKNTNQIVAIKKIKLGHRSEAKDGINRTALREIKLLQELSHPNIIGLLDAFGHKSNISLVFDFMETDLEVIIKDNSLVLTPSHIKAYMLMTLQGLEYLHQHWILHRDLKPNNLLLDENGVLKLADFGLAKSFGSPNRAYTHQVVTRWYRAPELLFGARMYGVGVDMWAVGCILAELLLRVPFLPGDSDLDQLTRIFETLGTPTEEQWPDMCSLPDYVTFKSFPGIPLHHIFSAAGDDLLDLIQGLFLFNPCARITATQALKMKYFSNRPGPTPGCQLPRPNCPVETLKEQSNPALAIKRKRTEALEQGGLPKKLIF
CDK7/Cyclin H/MNAT1, sequence (P51948 whole entry, further chain): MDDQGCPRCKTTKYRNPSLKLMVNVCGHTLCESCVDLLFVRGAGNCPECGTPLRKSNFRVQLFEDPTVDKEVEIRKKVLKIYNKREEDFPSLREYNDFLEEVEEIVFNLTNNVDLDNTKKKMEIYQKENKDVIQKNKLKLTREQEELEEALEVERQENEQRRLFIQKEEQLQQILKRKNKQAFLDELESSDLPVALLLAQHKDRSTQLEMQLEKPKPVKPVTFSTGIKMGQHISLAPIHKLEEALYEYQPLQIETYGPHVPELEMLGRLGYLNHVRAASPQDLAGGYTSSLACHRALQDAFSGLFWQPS

[5] = molecular target: CDK9/cyclin T1 (Homo sapiens) (UniProt O60563+P50750); assay: Inhibition of CDK9/Cyclin T1 (unknown origin) assessed as residual activity at 10 uM incubated for 120 mins in presence of 33P-ATP by radiometric kinase assay relative to control; assay type: protein-complex assay
HEK-293T = assay: Inhibition of transcription in human HEK293T cells nuclear extract fused with Gal4-VP16 at 10 uM in presence of ATP and KCL by phosphorimaging analysis; assay type: functional, subcellular; settings: Nucleus
In short: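 In vitro transcription from the adenovirus core promoter (Gal-ML, 380 bp G-free cassette), soluble or bead-immobilised template, using HEK293T nuclear extract supplemented with recombinant Gal4-VP16. ATP 60 μM (low), 100 μM, or 500 μM (high); magnesium varied in one series. Transcripts quantified by phosphorimaging.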

[6] = molecular target: Cyclin-dependent kinase 9 (Mus musculus) (UniProt Q99J95); assay: Inhibition of CDK9 in mouse Embryonic stem cell assessed as downregulation of Serine 2 phosphorylation by measuring fold decrease at 10 uM incubated for 90 mins by Western blotting analysis; assay type: cell-based
Cyclin-dependent kinase 9 (Mus musculus), sequence (Q99J95 whole entry): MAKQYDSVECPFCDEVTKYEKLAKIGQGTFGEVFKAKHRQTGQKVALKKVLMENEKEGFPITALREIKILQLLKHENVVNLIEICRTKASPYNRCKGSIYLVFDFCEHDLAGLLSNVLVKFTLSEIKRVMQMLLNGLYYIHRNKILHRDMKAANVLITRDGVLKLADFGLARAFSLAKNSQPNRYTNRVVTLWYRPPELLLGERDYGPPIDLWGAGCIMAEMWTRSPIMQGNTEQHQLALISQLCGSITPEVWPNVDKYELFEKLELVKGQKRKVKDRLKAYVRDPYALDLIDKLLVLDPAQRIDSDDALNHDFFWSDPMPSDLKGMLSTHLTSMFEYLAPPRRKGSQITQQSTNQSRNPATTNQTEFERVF
In short: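 Mouse embryonic stem cells treated with 10 μM inhibitor or DMSO for 90 or 180 min; whole-cell Western blot for RNAPII CTD Ser2-P. Band signals quantified densitometrically and normalised to total RNAPII.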

[7] = molecular target: Cyclin-dependent kinase 9 (Homo sapiens) (UniProt P50750); assay: Inhibition of CDK9 in human HeLa cells assessed as downregulation of Serine 2 phosphorylation by measuring fold decrease at 10 uM incubated for 60 mins by Western blotting analysis; assay type: cell-based
Cyclin-dependent kinase 9 (Homo sapiens), sequence (P50750 whole entry): as the sequence (Q99J95 whole entry) above, with T17S, K37R, Q40K, K258N, F262Y counted along it

[8] = molecular target: Cyclin-dependent kinase 9 (Homo sapiens) (UniProt P50750); assay: Inhibition of CDK9 in human HeLa cells assessed as downregulation of Serine 7 phosphorylation at 10 uM incubated for 60 mins by Western blotting analysis; assay type: cell-based
[9] = molecular target: Cyclin-dependent kinase 9 (Homo sapiens) (UniProt P50750); assay: Inhibition of CDK9 in human MCF7 cells assessed as upregulation of p53 phosphorylation at Ser392 at 10 uM incubated for 4 hrs by Western blotting analysis; assay type: cell-based
[10] = molecular target: Cyclin-dependent kinase 9 (Homo sapiens) (UniProt P50750); assay: Inhibition of CDK9 in human MCF7 cells assessed as upregulation of p53 protein at 10 uM incubated for 4 hrs by Western blotting analysis; assay type: cell-based
THP-1 = assay: Induction of apoptosis in human THP-1 cells at > 2 uM incubated for 24 hrs by Annexin V-FITC/PI staining based flow cytometric analysis; assay type: functional, cell-based
In short: (§1)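 Cells grown at 37°C, 5% CO2 (A549, HeLa, MCF7 in DMEM high glucose; HCT116 in McCoy's 5A; THP1 and primary AML M4 apheresis blasts in RPMI1640), exposed to inhibitor or DMSO for 24 h. Apoptotic fraction by flow cytometry after annexin V-fluorescein/propidium iodide double staining. Means ± SD of three biological replicates; AML blasts from one patient, three technical replicates. Student's t-test versus DMSO/untreated.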

Leukemia cell = assay: Induction of apoptosis in human Acute myeloid leukemic cell at > 2 uM incubated for 24 hrs by Annexin V-FITC/PI staining based flow cytometric analysis; assay type: functional; in short: as §1
[11] = Induction of apoptosis in human Acute myeloid leukemic cell at 10 uM incubated for 24 hrs by Annexin V-FITC/PI staining based flow cytometric analysis relative to control; assay type: functional, Leukemia cell; in short: as §1
HCT 116 TP53(-/-) = assay: Induction of apoptosis in human HCT116-p53-null cells at 10 uM incubated for 24 hrs by Annexin V-FITC/PI staining based flow cytometric analysis; assay type: functional, cell-based; in short: as §1
[12] = molecular target: Cyclin-dependent kinase 9 (Homo sapiens) (UniProt P50750); assay: Inhibition of CDK9 in human A549 cells assessed as downregulation of p21 mRNA expression at 1 to 10 uM incubated for 90 mins by RT-qPCR analysis relative to control; assay type: cell-based; settings: dose 1-10 µM
[13] = molecular target: Cyclin-dependent kinase 9 (Homo sapiens) (UniProt P50750); assay: Inhibition of CDK9 in human A549 cells assessed as downregulation of MYC mRNA expression at 1 to 10 uM incubated for 90 mins by RT-qPCR analysis relative to control; assay type: cell-based; settings: dose 1-10 µM
[14] = molecular target: Cyclin-dependent kinase 9 (Homo sapiens) (UniProt P50750); assay: Inhibition of CDK9 in human A549 cells assessed as downregulation of CCND1 mRNA expression at 2 to 6 uM incubated for 90 mins by RT-qPCR analysis relative to control; assay type: cell-based; settings: dose 2-6 µM
[15] = molecular target: Cyclin-dependent kinase 9 (Homo sapiens) (UniProt P50750); assay: Inhibition of CDK9 in human A549 cells assessed as downregulation of GAPDH mRNA expression at 2 to 6 uM incubated for 90 mins by RT-qPCR analysis relative to control; assay type: cell-based; settings: dose 2-6 µM
[16] = molecular target: Cyclin-dependent kinase 9 (Mus musculus) (UniProt Q99J95); assay: Inhibition of CDK9 in mouse Embryonic stem cell assessed as downregulation of MYC mRNA expression at 2.5 to 40 uM incubated for 90 mins by RT-qPCR analysis relative to control; assay type: cell-based; settings: dose 2.5-40 µM
HeLa [17] = assay: Inhibition of RNA synthesis in human HeLa cells stably transfected with luciferase reporter gene incubated for 30 mins followed by doxycycline addition and measured after 60 mins by RT-qPCR analysis; assay type: functional, cell-based; settings: time 90.0 min
In short: (§2)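 Stably transfected HeLa cells carrying a tetracycline-inducible luciferase reporter: inhibitor or DMSO for 30 min, then 1 μg/mL doxycycline for 60 min. De novo reporter transcripts measured by RT-qPCR.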

HeLa [18] = assay: Inhibition of RNA synthesis in human HeLa cells stably transfected with luciferase reporter gene at 2 uM incubated for 30 mins followed by doxycycline addition and measured after 60 mins by RT-qPCR analysis relative to control; assay type: functional; settings: 1.5 h, time 90 min; in short: as §2
[19] = molecular target: Cyclin-dependent kinase 9 (Homo sapiens) (UniProt P50750); assay: Inhibition of CDK9 in human THP-1 cells assessed as downregulation of RPS15 mRNA expression by RT-qPCR analysis; assay type: cell-based
[20] = molecular target: Cyclin-dependent kinase 9 (Homo sapiens) (UniProt P50750); assay: Inhibition of CDK9 in human THP-1 cells assessed as downregulation of RPL31 mRNA expression by RT-qPCR analysis; assay type: cell-based
[21] = molecular target: Cyclin-dependent kinase 9 (Homo sapiens) (UniProt P50750); assay: Inhibition of CDK9 in human HeLa cells assessed as upregulation of serine 7 phosphorylation at 10 uM incubated for 1 hr by chromatin immunoprecipitation assay; assay type: cell-based
[22] = molecular target: Cyclin-dependent kinase 9 (Homo sapiens) (UniProt P50750); assay: Inhibition of CDK9 in human HeLa cells assessed as upregulation of serine 2 phosphorylation at 10 uM incubated for 1 hr by chromatin immunoprecipitation assay; assay type: cell-based

Work on COc1ccccc1-c1cc(Nc2cccc(NS(C)(=O)=O)c2)ncn1 yielded an IC50 [1] of 9.24 µM, a Ratio IC50 [2] of 55 and a Ratio IC50 [3] of 210. The Ratio IC50 [4] was > 227, the Kd (CDK7/Cyclin H/MNAT1) was 16 µM and the Activity [5] was 6%. For the same compound, the inhibition (HEK-293T) was “Active”, the fold change (FC) [6] was 1.6 and the fold change (FC) [7] was 1.6. For the same compound, the inhibition [8] was “inactive”, the inhibition [9] was “Active” and the inhibition [10] was “Active”. For the same compound, the Activity (THP-1) was “Active”, the Activity (Leukemia cell) was “Active” and the Activity [11] was >60%. The Activity (HCT 116 TP53(-/-)) was “Active”, the inhibition [12] was 50% and the inhibition [13] was 50%. For the same compound, the inhibition [14] was 50%, the inhibition [15] was 50% and the inhibition [16] was “Active”. The inhibition (HeLa [17]) was “Dose-Dependent Effect”, the inhibition at 2 µM (HeLa [18]) was 50% and the inhibition [19] was “Active”. For the same compound, the inhibition [20] was “Active”, the inhibition [21] was “Active” and the inhibition [22] was “Active”.
